{"source": "ChEMBL document CHEMBL4513216", "about": "“Probing the Open Global Health Chemical Diversity Library for Multistage-Active Starting Points for Next-Generation Antimalarials” (ACS Infect Dis, 2020)", "assay": "Toxicity liver stage against HepG2, at 10uM", "assay_type": "cell-based", "set-up": "test concentration 10 uM, cell line HepG2-A16-CD81EGFP", "conditions": "human, HepG2-A16-CD81EGFP cells; read-out: INHIBITION", "method_in_brief": "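Uninfected HepG2-A16-CD81EGFP cells, 3 × 10^3 per well, 1536-well, plated on prespotted compound at 10 μM final, parasite-free screening media added to match infected plates; puromycin 10 μM positive, DMSO 0.5% negative; run in parallel with 48 h PbLuc assay at 37 °C, 5% CO2; viability by CellTiter-Glo luminescence, normalized to controls.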", "data": [{"smiles": "O=C(CCc1cc2n(n1)CCCN(C(=O)[C@H]1CCCO1)C2)NC1CC1", "values": [{"measurement": "cytotoxicity at 10 µM", "result": 4.78, "unit": "%"}]}, {"smiles": "CCc1ncc2c(n1)CN(C(=O)CCCc1ccc(OC)cc1)C2", "values": [{"measurement": "cytotoxicity at 10 µM", "result": -7.32, "unit": "%"}]}, {"smiles": "Cc1c(C(=O)NCCC2CN(C)CCO2)n(C)c2c(C)cccc12", "note": "(stereo not given)", "values": [{"measurement": "cytotoxicity at 10 µM", "result": -3.83, "unit": "%"}]}, {"smiles": "CCOc1ccc(CN2CCNC(C(=O)NC3CC3)C2)cc1CO", "note": "(stereo not given)", "values": [{"measurement": "cytotoxicity at 10 µM", "result": 2.95, "unit": "%"}]}, {"smiles": "CN1CCc2[nH]cnc2C12CCN(Cc1ccc3nsnc3c1)CC2", "values": [{"measurement": "cytotoxicity at 10 µM", "result": 5.05, "unit": "%"}]}, {"smiles": "Cc1ccccc1-n1c(C)cc(=O)[nH]c1=O", "values": [{"measurement": "cytotoxicity at 10 µM", "result": -2.4, "unit": "%"}]}, {"smiles": "CC(C)(C)c1cc2ncn(CCCN3CCCCC3CO)c(=O)c2s1", "note": "(stereo not given)", "values": [{"measurement": "cytotoxicity at 10 µM", "result": -5.39, "unit": "%"}]}, {"smiles": "Cc1ccc(CN2CCC(c3nnc(CN4CCCCC4)n3C)CC2)o1", "values": [{"measurement": "cytotoxicity at 10 µM", "result": -5.1, "unit": "%"}]}, {"smiles": "COc1cccc2c1OCC(CNC(=O)CSc1nc(N)n[nH]1)C2", "note": "(stereo not given)", "values": [{"measurement": "cytotoxicity at 10 µM", "result": 0.712, "unit": "%"}]}, {"smiles": "CCn1cc(CN2CCCn3nc(CCC(=O)NCCO)cc3C2)cn1", "values": [{"measurement": "cytotoxicity at 10 µM", "result": -18.2, "unit": "%"}]}, {"smiles": "COc1ccc(OCc2nc(C(=O)N3CC(O)C3)co2)cc1", "values": [{"measurement": "cytotoxicity at 10 µM", "result": -9.29, "unit": "%"}]}, {"smiles": "CNC(=O)C1(c2cnccn2)CCCN1C(=O)c1ccn(C)n1", "note": "(stereo not given)", "values": [{"measurement": "cytotoxicity at 10 µM", "result": -5.15, "unit": "%"}]}, {"smiles": "Cc1nc(C)n(C2CCCN(C(=O)CCOc3cccc(F)c3)C2)n1", "note": "(stereo not given)", "values": [{"measurement": "cytotoxicity at 10 µM", "result": -1.79, "unit": "%"}]}, {"smiles": "CCN1N=C(C(=O)N2CCCC(c3nc(C)cs3)C2)CCC1=O", "note": "(stereo not given)", "values": [{"measurement": "cytotoxicity at 10 µM", "result": -3.12, "unit": "%"}]}, {"smiles": "CCn1cnnc1C1CCN(C(=O)c2cc(F)ccc2OC)CC1", "values": [{"measurement": "cytotoxicity at 10 µM", "result": -3.35, "unit": "%"}]}, {"smiles": "CC(C)Oc1ccc(Cl)c(C(=O)N2CCN(CCO)CC2)n1", "values": [{"measurement": "cytotoxicity at 10 µM", "result": -3.82, "unit": "%"}]}, {"smiles": "CCn1cc(CN2CCCN(C(=O)CCc3ccccc3)CC2)cn1", "values": [{"measurement": "cytotoxicity at 10 µM", "result": -7.9, "unit": "%"}]}, {"smiles": "O=C(c1ccc2[nH]nnc2c1)N1CCC(Nc2cccnn2)CC1", "values": [{"measurement": "cytotoxicity at 10 µM", "result": -1.49, "unit": "%"}]}, {"smiles": "O=C1COc2ccc(C(=O)NS(=O)(=O)c3cc(F)ccc3F)cc2N1", "values": [{"measurement": "cytotoxicity at 10 µM", "result": -4.92, "unit": "%"}]}, {"smiles": "COc1ccccc1OCCC(=O)N1CCCC1Cn1cccn1", "note": "(stereo not given)", "values": [{"measurement": "cytotoxicity at 10 µM", "result": -5.19, "unit": "%"}]}, {"smiles": "COc1ccc(C(=O)N(Cc2cnn(C)c2)C(C)C)cc1OC(F)F", "values": [{"measurement": "cytotoxicity at 10 µM", "result": -5.17, "unit": "%"}]}, {"smiles": "CCOc1cc(C(=O)N2CCCC(c3noc(C)n3)C2)ccc1OC", "note": "(stereo not given)", "values": [{"measurement": "cytotoxicity at 10 µM", "result": -3.33, "unit": "%"}]}, {"smiles": "O=C1NCCN1C1CCCN(Cc2coc(-c3cccs3)n2)C1", "note": "(stereo not given)", "values": [{"measurement": "cytotoxicity at 10 µM", "result": -4.39, "unit": "%"}]}, {"smiles": "Cc1ccc(-n2nnc(C(=O)NCC3(CO)CC3)c2C2CC2)cc1", "values": [{"measurement": "cytotoxicity at 10 µM", "result": -4.43, "unit": "%"}]}, {"smiles": "Cc1ncsc1C(=O)N(Cc1ccccc1)C1CC1", "values": [{"measurement": "cytotoxicity at 10 µM", "result": -6.48, "unit": "%"}]}, {"smiles": "Cc1cccc(NC(=O)C2CSCN2C(=O)c2cnccn2)c1C", "note": "(stereo not given)", "values": [{"measurement": "cytotoxicity at 10 µM", "result": -0.691, "unit": "%"}]}, {"smiles": "CCN(CC)C(CNC(=O)c1c(C)noc1C(C)C)c1ccsc1", "note": "(stereo not given)", "values": [{"measurement": "cytotoxicity at 10 µM", "result": -12.2, "unit": "%"}]}, {"smiles": "Fc1ccc(-c2nc(CN3CCCC3Cn3cncn3)co2)cc1F", "note": "(stereo not given)", "values": [{"measurement": "cytotoxicity at 10 µM", "result": -5.58, "unit": "%"}]}, {"smiles": "Cc1cc(C)n(C2CN(CC(O)c3cc(F)ccc3F)C2)n1", "note": "(stereo not given)", "values": [{"measurement": "cytotoxicity at 10 µM", "result": -15.1, "unit": "%"}]}, {"smiles": "CC(C)c1nc(CN(C)C2CCN(CCS(C)(=O)=O)C2)no1", "note": "(stereo not given)", "values": [{"measurement": "cytotoxicity at 10 µM", "result": -13.4, "unit": "%"}]}, {"smiles": "Cc1ccc(CC(=O)N2CCCC2Cn2nc(C)cc2C)cn1", "note": "(stereo not given)", "values": [{"measurement": "cytotoxicity at 10 µM", "result": -9.24, "unit": "%"}]}, {"smiles": "CC(Cn1cccn1)NCc1csc(COc2ccc(F)cc2)n1", "note": "(stereo not given)", "values": [{"measurement": "cytotoxicity at 10 µM", "result": 5.84, "unit": "%"}]}, {"smiles": "Cn1cnc2c1CCN(Cc1csc(C3CCCCC3)n1)C2", "values": [{"measurement": "cytotoxicity at 10 µM", "result": -3.36, "unit": "%"}]}, {"smiles": "Cc1ccc(OCC(O)CN2CCC(Cn3cc(C)cn3)CC2)cc1", "note": "(stereo not given)", "values": [{"measurement": "cytotoxicity at 10 µM", "result": -3.17, "unit": "%"}]}, {"smiles": "CC(OCc1ccccc1)C(=O)NCc1ccc(N(C)C)cc1", "note": "(stereo not given)", "values": [{"measurement": "cytotoxicity at 10 µM", "result": -12, "unit": "%"}]}, {"smiles": "CCc1nnc2n1CCN(C(=O)c1cc3cc(F)ccc3[nH]1)C2", "values": [{"measurement": "cytotoxicity at 10 µM", "result": -9.52, "unit": "%"}]}, {"smiles": "CN(C)S(=O)(=O)c1ccc(CN2CCCC2c2ccccc2)o1", "note": "(stereo not given)", "values": [{"measurement": "cytotoxicity at 10 µM", "result": -5.72, "unit": "%"}]}, {"smiles": "Cc1cnn(CC2CN(Cc3nnc(C4CC4)o3)CCO2)c1", "note": "(stereo not given)", "values": [{"measurement": "cytotoxicity at 10 µM", "result": -11.8, "unit": "%"}]}, {"smiles": "Cc1ccc(NC(=O)C2CSCN2C(=O)c2cnccn2)c(C)c1", "note": "(stereo not given)", "values": [{"measurement": "cytotoxicity at 10 µM", "result": -8.6, "unit": "%"}]}, {"smiles": "CN1CCCC1CNC(=O)CCCOCc1ccccc1", "note": "(stereo not given)", "values": [{"measurement": "cytotoxicity at 10 µM", "result": -5.59, "unit": "%"}]}, {"smiles": "COc1c(CNC(c2ccc(F)cc2)C(C)(C)C)c(C)nn1C", "note": "(stereo not given)", "values": [{"measurement": "cytotoxicity at 10 µM", "result": 0.0161, "unit": "%"}]}, {"smiles": "CCN(Cc1ccc2c(c1)OCO2)C(=O)CCc1c(C)nc(C)[nH]c1=O", "values": [{"measurement": "cytotoxicity at 10 µM", "result": -4.61, "unit": "%"}]}, {"smiles": "Cc1cc2n(n1)CC(CNCc1ccc(-n3cccn3)nc1)CN2", "note": "(stereo not given)", "values": [{"measurement": "cytotoxicity at 10 µM", "result": -10.5, "unit": "%"}]}, {"smiles": "Cc1nc(CN2CCN(Cc3nccn3C)CC2)no1", "values": [{"measurement": "cytotoxicity at 10 µM", "result": 3.44, "unit": "%"}]}, {"smiles": "Cc1cc(NC(=O)CN2CCOC(Cn3cccn3)C2)n(C)n1", "note": "(stereo not given)", "values": [{"measurement": "cytotoxicity at 10 µM", "result": 5.56, "unit": "%"}]}, {"smiles": "CCc1nc(CN2CCCN(C(=O)c3cn[nH]c3CC)CC2)cs1", "values": [{"measurement": "cytotoxicity at 10 µM", "result": -7.21, "unit": "%"}]}, {"smiles": "O=C(CN(C1=NCCCC1)c1ccccc1)c1ccc2c(c1)OCCO2", "values": [{"measurement": "cytotoxicity at 10 µM", "result": 8.9, "unit": "%"}]}, {"smiles": "COc1ccc(CN2CC[C@@H](O)[C@@H]2Cc2cnn(C)c2)cc1", "values": [{"measurement": "cytotoxicity at 10 µM", "result": -68.3, "unit": "%"}]}, {"smiles": "c1cnc(N2CC3(CCN(C4CCOCC4)CC3)c3ccccc32)nc1", "values": [{"measurement": "cytotoxicity at 10 µM", "result": -6.32, "unit": "%"}]}, {"smiles": "O=C([C@@H]1C[C@@H]2CCN(Cc3ccc4c(c3)OCO4)C[C@@H]2O1)N1CCCC1", "values": [{"measurement": "cytotoxicity at 10 µM", "result": -2.46, "unit": "%"}]}, {"smiles": "CC[C@H](N)Cn1nc(-c2cccs2)oc1=O", "values": [{"measurement": "cytotoxicity at 10 µM", "result": 1.75, "unit": "%"}]}, {"smiles": "CN(C)CCOCC1CN(Cc2ccc(F)cc2)Cc2nnn(C)c21", "note": "(stereo not given)", "values": [{"measurement": "cytotoxicity at 10 µM", "result": 4.59, "unit": "%"}]}, {"smiles": "Cn1cnc2c1C(COCC1CCOCC1)CN(c1ncccn1)C2", "note": "(stereo not given)", "values": [{"measurement": "cytotoxicity at 10 µM", "result": -74.1, "unit": "%"}]}, {"smiles": "Cc1cc(C(=O)N2CCCC3(COCCN(c4ncccn4)C3)C2)[nH]n1", "note": "(stereo not given)", "values": [{"measurement": "cytotoxicity at 10 µM", "result": -3.58, "unit": "%"}]}, {"smiles": "CC(C)(C)c1cc(CN2C[C@H]3CC[C@@H](C2)N(Cc2ccccn2)C3)n[nH]1", "values": [{"measurement": "cytotoxicity at 10 µM", "result": 0.541, "unit": "%"}]}]}
